Source: PubChem
A selection: hits, their analogues and other compounds. The true share with any hit is near 1.5%.
NR2E3 ag-1: activates human NR2E3 receptor | AID 602229 | CHO-S Gal4-NCOR/VP16-NR2E3 two-hybrid, luciferase | 360,000 tested, 0.35% active | Q9Y5X4 | inhibition of corepressor binding, % at 3.98 µM;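 active = inhibition above the mean of all tested compounds plus 3 SD, cut at about 70% in these data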;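 also: 0% = DMSO with NR2E3 transfected cells and 100% = cells lacking NR2E3 construct; higher means lower luciferase signal from less NR2E3 corepressor binding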
Target sequence (Q9Y5X4 whole entry, looked up, the tested form may be a part): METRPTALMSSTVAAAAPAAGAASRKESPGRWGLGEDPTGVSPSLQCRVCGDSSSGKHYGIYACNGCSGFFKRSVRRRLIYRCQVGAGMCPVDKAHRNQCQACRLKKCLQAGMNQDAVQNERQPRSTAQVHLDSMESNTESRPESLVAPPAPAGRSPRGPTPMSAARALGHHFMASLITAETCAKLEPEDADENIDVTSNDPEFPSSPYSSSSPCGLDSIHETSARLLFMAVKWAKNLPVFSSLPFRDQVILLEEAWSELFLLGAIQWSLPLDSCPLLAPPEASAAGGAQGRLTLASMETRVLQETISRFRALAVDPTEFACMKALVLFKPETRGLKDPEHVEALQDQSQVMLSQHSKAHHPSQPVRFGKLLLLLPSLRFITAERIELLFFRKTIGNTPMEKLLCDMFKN
NR2E3 ag-2: activates human photoreceptor nuclear receptor NR2E3; GST-NR2E3/biotin-RetCOR TR-FRET, 1536-well; Q9Y5X4; 320,000 tested, 0.12% active; inhibition of corepressor binding, % at 4.78 µM;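 active = percent inhibition above the cutoff of mean plus 3 SD of all tested compounds, set per screening campaign, cut at about 20% in these data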;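 also: 0% = DMSO wells and 100% = biotin wells as full block of FRET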
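Test system – NR2E3–RetCOR corepressor complex · Quantity – NR2E3 fusion 1.35 nM · Buffer or medium – Tris pH 7.5 · Incubation – Compound–protein incubation for 5 h at 4 °C · Technique – TR-FRET, Eu(K)-anti-GST donor, streptavidin-D2 acceptor, ex 340, em 617/671 nm · Evaluation – percent inhibition of 671/617 nm emission ratio versus biotin and DMSO controls · Plate – 1536-well format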
GASC-1 inh: blocks human GASC-1 demethylase activity | Q9H3R0 | GST-JMJD2C(1-420) H3K9me3 demethylation, DELFIA europium | inhibition, % at 2.35 µM | 330,000 tested, 0.069% active | AID 2099;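 active = more than half of a compound's replicate wells show inhibition beyond 50%, single wells judged on their own value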;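 also: signal counts dimethyl H3K9 product captured on neutravidin plate; 0% = median of DMSO wells and 100% = 0.3 times that DMSO median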
GalR3 antag: human GalR3 antagonism | HEK293 GalR3-CNG cAMP membrane potential fluorescence; galR3 body fused to GalR1 C-terminus | inhibition, % at 3 µM | 360,000 tested, 0.44% active | AID 651719;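 active = inhibition above the screen-wide average plus 3 SD, cut at about 13% in these data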;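 also: forskolin and galanin both at EC90 stimulate the cells; cAMP rise reported by CNG channel membrane potential dye signal; 0% = forskolin plus galanin with DMSO and 100% = forskolin alone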
Target sequence (O60755 1-299 limits assumed): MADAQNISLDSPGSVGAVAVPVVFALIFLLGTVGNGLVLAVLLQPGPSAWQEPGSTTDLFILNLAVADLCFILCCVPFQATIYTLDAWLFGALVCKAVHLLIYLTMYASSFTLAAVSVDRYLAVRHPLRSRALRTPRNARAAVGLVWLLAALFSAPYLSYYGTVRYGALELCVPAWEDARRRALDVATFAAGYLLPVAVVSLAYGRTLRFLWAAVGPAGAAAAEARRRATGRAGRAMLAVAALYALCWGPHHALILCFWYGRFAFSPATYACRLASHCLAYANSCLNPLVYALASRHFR
Jurkat NFkB inh: inhibitors of the PMA/ionomycin-induced NF-kB reporter in Jurkat cells. PMA/ionomycin-induced NF-kB luciferase reporter, luminescence. inhibition, % at 4 µM. 330,000 tested, 0.53% active. AID 435003; in the data active = inhibition above about 50%
697 NFkB inh: inhibitors of the PMA/ionomycin-induced NF-kB reporter in 697 B cells | inhibition, % at 4 µM | 330,000 tested, 0.33% active | 697 B-cell NF-kB luciferase reporter, 16 h; in the data active = inhibition above about 35%
697 NFkB conf: inhibitors of the PMA/ionomycin-induced NF-kB reporter in 697 B cells, retest; shares compounds with 697 NFkB inh; 697 B-cell NF-kB luciferase, 16 h; inhibition, % at 4 µM; 2,000 tested, 35% active; AID 449746; in the data active = inhibition mostly above about 28%, no sharp cut-off; inactive = mostly below about 22%
NR2E3 ag conf: NR2E3 agonism confirmed in two-hybrid assay; 2,300 tested, 51% active; CHO-S mammalian two-hybrid NR2E3-NCOR, luciferase luminescence; shares compounds with NR2E3 ag-1; inhibition, % at 3.98 µM;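 active = average inhibition above a cutoff equal to the mean inhibition of all tested compounds plus one SD, cut at about 70% in these data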;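 also: 0% = DMSO in NR2E3 cells and 100% = DMSO in cells lacking NR2E3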
VP16 counter: GAL4-VP16 reporter inhibition in NR2E3 agonist counterscreen; shares compounds with NR2E3 ag-1; CHO-S GAL4-VP16 luciferase reporter, luminescence; inhibition, % at 3.98 µM; 2,300 tested, 29% active; AID 624379;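 active = mean inhibition above a cutoff equal to the average over all tested compounds plus one standard deviation, cut at about 70% in these data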;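 also: luciferase from a UAS reporter driven by GAL4-VP16 transactivation; 0% = DMSO with VP16-transfected cells and 100% = DMSO with cells lacking VP16; higher means less reporter light so more repression of VP16 activity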
* = called active by the depositor.

How did CC1(C)CC(=O)c2c(noc2-c2ccccc2)C1 do in these assays?
NR2E3 ag-1: 2; NR2E3 ag-2: 3; GASC-1 inh: 2; GalR3 antag: -2; Jurkat NFkB inh: -2; 697 NFkB inh: -27

What do the screens show for `COC(=O)C1CCCCN1C(=O)c1cc(COc2cccc3cccnc23)on1` (configuration not stated)?
NR2E3 ag-1: -11; NR2E3 ag-2: 0; GASC-1 inh: 14; GalR3 antag: 1; Jurkat NFkB inh: 3; 697 NFkB inh: -23

What do the screens show for `CCc1ccc(NC(=O)Nc2ccsc2C(=O)OC)cc1`?
NR2E3 ag-1: -86; NR2E3 ag-2: 1; GASC-1 inh: -19; GalR3 antag: -1; Jurkat NFkB inh: -32; 697 NFkB inh: -358; 697 NFkB conf: -315

Results for COc1ccc(CCNC(=O)c2cc(-c3ccco3)on2)cc1OC ?
NR2E3 ag-1: -25; NR2E3 ag-2: 0; GASC-1 inh: -18; GalR3 antag: -6; Jurkat NFkB inh: -23; 697 NFkB inh: 50*; 697 NFkB conf: 18

Results for COc1ccc(-c2cc3c(=O)n(CC(=O)NCCCN4CCN(Cc5ccccc5)CC4)ncn3n2)cc1 ?
NR2E3 ag-1: 48; NR2E3 ag-2: 3; GASC-1 inh: -6; GalR3 antag: -7; Jurkat NFkB inh: -3; 697 NFkB inh: -100; NR2E3 ag conf: 5; VP16 counter: -20

Results for Cc1ccc(/C=C2\SC(=S)N(CCCC(=O)Nc3ccccn3)C2=O)cc1 ?
NR2E3 ag-1: 67; NR2E3 ag-2: 2; GASC-1 inh: 8; GalR3 antag: -4; Jurkat NFkB inh: 5; 697 NFkB inh: 81*; 697 NFkB conf: 96*; NR2E3 ag conf: 59; VP16 counter: 93*

How did COc1ccc(CNC(=O)c2sccc2-c2ccccc2)cc1OC do in these assays?
NR2E3 ag-1: 58; NR2E3 ag-2: 0; GASC-1 inh: 11; GalR3 antag: -1; Jurkat NFkB inh: -4; 697 NFkB inh: 7; NR2E3 ag conf: 28; VP16 counter: 30

Results for O=C(O)CCSc1nc2ccccc2s1 ?
NR2E3 ag-1: 54; NR2E3 ag-2: 2; GASC-1 inh: 3; GalR3 antag: -6; Jurkat NFkB inh: 16; 697 NFkB inh: 40*; 697 NFkB conf: 35*; NR2E3 ag conf: 53; VP16 counter: 67

What do the screens show for `O=C(CC(=O)Nc1ccc(Cl)cc1Cl)Nc1ccc(Cl)cc1Cl`?
NR2E3 ag-1: -15; NR2E3 ag-2: 0; GASC-1 inh: 9; GalR3 antag: -5; Jurkat NFkB inh: 12; 697 NFkB inh: 14

How did COc1ccc(NS(=O)(=O)c2ccc(C(=O)N3CCC(C)CC3)cc2)cc1 do in these assays?
NR2E3 ag-1: 56; GASC-1 inh: 11; GalR3 antag: -5; Jurkat NFkB inh: 6; 697 NFkB inh: -6; NR2E3 ag conf: 25; VP16 counter: 25

What do the screens show for `CCCCCC(=O)N/N=C(\C)c1ccccn1`?
NR2E3 ag-1: -17; NR2E3 ag-2: 4; GASC-1 inh: 1; GalR3 antag: -5; Jurkat NFkB inh: 1; 697 NFkB inh: -4

How did COc1cc(C[C@@H]2C(=O)OC[C@H]2Cc2ccc(OC)c(OC)c2)ccc1O do in these assays?
NR2E3 ag-1: 87*; NR2E3 ag-2: 1; GASC-1 inh: 7; GalR3 antag: 102*; Jurkat NFkB inh: 42; 697 NFkB inh: 85*; 697 NFkB conf: 70*; NR2E3 ag conf: 95*; VP16 counter: 81*

How did Cc1noc(C)c1-c1ccc2ncnc(NCC3CCCCN3C)c2c1 (configuration not stated) do in these assays?
NR2E3 ag-1: 12; NR2E3 ag-2: 9; GASC-1 inh: 14; GalR3 antag: -8; Jurkat NFkB inh: -20; 697 NFkB inh: 36*; 697 NFkB conf: 26

What do the screens show for `CCC(=O)N1c2ccccc2C(N(C(C)=O)c2ccccc2)CC1C` (configuration not stated)?
NR2E3 ag-1: -32; NR2E3 ag-2: 2; GASC-1 inh: -4; GalR3 antag: -3; Jurkat NFkB inh: 12; 697 NFkB inh: 37*; 697 NFkB conf: 45*

Results for Cc1nc2c(-c3ccc(F)cc3)cnn2c(N)c1-c1ccc(F)cc1 ?
NR2E3 ag-1: 32; NR2E3 ag-2: 0; GASC-1 inh: -9; GalR3 antag: -11; Jurkat NFkB inh: -149; 697 NFkB inh: -357; 697 NFkB conf: -252

How did COc1ccc(-c2cccc(-c3cc(=O)oc4cc(OC)cc(OC)c34)c2)cc1 do in these assays?
NR2E3 ag-1: 41; GalR3 antag: 6; 697 NFkB inh: -337; 697 NFkB conf: -112

Results for COc1ccc(-c2csc(NC(=O)c3c(OC)cccc3OC)n2)cc1 ?
NR2E3 ag-1: -34; NR2E3 ag-2: 2; GASC-1 inh: 0; GalR3 antag: -1; Jurkat NFkB inh: -2; 697 NFkB inh: -3

Results for NC(=O)c1nn(-c2ccccc2)nc1NC(=O)CSc1nnnn1-c1ccc(Cl)cc1 ?
NR2E3 ag-1: 92*; NR2E3 ag-2: -3; GASC-1 inh: -23; GalR3 antag: -1; Jurkat NFkB inh: -13; 697 NFkB inh: 14; NR2E3 ag conf: 97*; VP16 counter: 26

What do the screens show for `CC(=O)Nc1ccc(N2CCc3c(C)c(C#N)c4nc5ccccc5n4c32)cc1`?
NR2E3 ag-2: -2; GASC-1 inh: 1; Jurkat NFkB inh: 44; 697 NFkB inh: -18

How did COc1ccc(/C=C2\SC(=S)N(CCC(=O)Nc3ccc(C(=O)O)cc3)C2=O)cc1OC do in these assays?
NR2E3 ag-1: -33; NR2E3 ag-2: -4; GASC-1 inh: 11; Jurkat NFkB inh: -12; 697 NFkB inh: 35*; 697 NFkB conf: 31*

What do the screens show for `COc1ccc(-c2noc(N3CCC(C(=O)Nc4cccc(OC)c4)CC3)n2)cc1`?
NR2E3 ag-1: -38; NR2E3 ag-2: -1; GASC-1 inh: -10; Jurkat NFkB inh: 20; 697 NFkB inh: 42*; 697 NFkB conf: 34*

Results for CCCCSc1nc2c([nH]1)c(=S)n(C)c(=O)n2C ?
NR2E3 ag-1: 64; GalR3 antag: -3; NR2E3 ag conf: 31; VP16 counter: -21

How did OCCCNc1ncnc2[nH]ncc12 do in these assays?
NR2E3 ag-1: -14; GalR3 antag: -2

How did CCc1ccc(/C=C2/SC(=S)N(CCC(=O)Nc3cccnc3)C2=O)cc1 do in these assays?
NR2E3 ag-1: -13; NR2E3 ag-2: 0; GASC-1 inh: 2; GalR3 antag: -1; Jurkat NFkB inh: 22; 697 NFkB inh: 77*; 697 NFkB conf: 67*
